Results on 61 molecules are retold here after ChEMBL document CHEMBL4020742, “Design and optimization of purine derivatives as in vivo active PDE10A inhibitors” (Bioorg Med Chem, 2017).

The target of assay [1] is T1, cAMP and cAMP-inhibited cGMP 3',5'-cyclic phosphodiesterase 10A (Homo sapiens, UniProt Q9Y233). As to the kind of experiment: Inhibition of recombinant human N-terminal GST-tagged PDE10A1 (2 to 789 residues) expressed in baculovirus infected Sf9 cells at 5 uM using fluorescein-labeled cAMP as substrate preincubated for 15 mins followed by substrate addition measured after 30 mins by IMAP fluorescence polarization assay relative to control. In a few lines: (§1)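 Recombinant PDE4A1A, PDE2A1 or PDE10A1 was incubated with compound (1% DMSO, duplicate) for 15 min at RT. Fluorescein-cAMP was then added for 30 min at RT, and the reaction was stopped with IMAP binding reagent (1 h, dark). FP was read at Ex485/Em535. Inhibition was set against no-enzyme and DMSO controls. IC50 came from a four-parameter logistic fit; values are the mean of at least two measurements.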
In general terms: Polarisation of emitted light reports the rotation of a fluorescent probe.

Assay [2] addresses T1, cAMP and cAMP-inhibited cGMP 3',5'-cyclic phosphodiesterase 10A. As to the kind of experiment: Inhibition of recombinant human N-terminal GST-tagged PDE10A1 (2 to 789 residues) expressed in baculovirus infected Sf9 cells using fluorescein-labeled cAMP as substrate preincubated for 15 mins followed by substrate addition measured after 30 mins by IMAP fluorescence polarization assay. In outline:
as §1

Structures are written as SMILES.

T1 sequence (Q9Y233 whole entry, the tested form may be a part): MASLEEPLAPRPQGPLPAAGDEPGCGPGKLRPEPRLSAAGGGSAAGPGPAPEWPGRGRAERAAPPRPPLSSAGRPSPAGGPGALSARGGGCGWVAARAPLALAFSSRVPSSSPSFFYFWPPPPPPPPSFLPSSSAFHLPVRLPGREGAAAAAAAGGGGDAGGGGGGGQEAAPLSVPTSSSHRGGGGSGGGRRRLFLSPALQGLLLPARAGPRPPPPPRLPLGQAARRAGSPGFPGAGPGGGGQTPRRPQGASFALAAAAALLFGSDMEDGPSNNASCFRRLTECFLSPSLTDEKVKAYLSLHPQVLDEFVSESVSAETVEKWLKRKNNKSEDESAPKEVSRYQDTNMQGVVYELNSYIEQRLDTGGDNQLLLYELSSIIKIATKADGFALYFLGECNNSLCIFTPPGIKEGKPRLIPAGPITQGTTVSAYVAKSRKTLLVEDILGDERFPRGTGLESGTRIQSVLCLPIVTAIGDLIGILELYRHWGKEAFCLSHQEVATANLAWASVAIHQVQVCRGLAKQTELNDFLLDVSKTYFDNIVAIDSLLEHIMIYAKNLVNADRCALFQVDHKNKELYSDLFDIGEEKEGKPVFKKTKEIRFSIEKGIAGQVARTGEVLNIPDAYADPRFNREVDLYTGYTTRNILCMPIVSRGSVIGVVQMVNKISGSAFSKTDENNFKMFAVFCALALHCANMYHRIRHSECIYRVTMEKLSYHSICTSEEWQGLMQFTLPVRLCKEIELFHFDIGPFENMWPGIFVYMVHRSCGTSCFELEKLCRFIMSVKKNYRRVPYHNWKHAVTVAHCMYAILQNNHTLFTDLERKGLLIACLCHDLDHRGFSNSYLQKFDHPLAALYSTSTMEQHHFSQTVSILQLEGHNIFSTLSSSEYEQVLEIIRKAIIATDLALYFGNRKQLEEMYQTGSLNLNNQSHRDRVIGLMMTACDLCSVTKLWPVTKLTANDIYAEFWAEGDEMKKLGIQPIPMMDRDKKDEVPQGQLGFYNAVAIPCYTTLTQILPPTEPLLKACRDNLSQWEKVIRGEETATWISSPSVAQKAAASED

As for `COc1ccc(CCNc2c(C)nc3c(N4CCOCC4)nccn23)cc1-c1ccccc1`, the inhibition – broadly, the percentage by which the read-out fell short of the control – in assay [1] stood at 80%.

With `Cc1ccc(-c2ccccc2CNc2c(C)nc3c(N4CCOCC4)nccn23)cc1`, the inhibition in assay [1] is 57%. Consider `Cc1nc2c(N3CCOCC3)nccn2c1NCc1ccc(-c2cccnc2)cc1`, for which the inhibition in assay [1] was determined as 90%. The IC50 (in general, the midpoint of a concentration-inhibition curve) in assay [2] turned out to be 529 nM. Regarding `Cc1nc2c(N3CCOCC3)nccn2c1NCc1ccc(Br)cc1`, in assay [1], the inhibition worked out at 77%. With `COc1ccc(CCNc2c(C)nc3c(N4CCOCC4)nccn23)c(Br)c1`, the inhibition in assay [1] was 92%. In assay [2], the IC50 stood at 243 nM. Turning to `Cc1nc2c(N3CCOCC3)nccn2c1NCc1ccccc1-c1ccccc1`, the inhibition in assay [1] stood at 75%. For `Cc1nc2c(N3CCOCC3)ncnc2n1Cc1ccc(-c2ccncc2)cc1`, in assay [1], the inhibition is 96%. Further, the IC50 in assay [2] worked out at 116 nM.

Regarding `O=C(Cn1cnc2c(N3CCOCC3)ncnc21)c1ccccc1`, in assay [1], the inhibition was 11%.

For the molecule `Cc1noc(C)c1-c1ccc(CNc2c(C)nc3c(N4CCOCC4)nccn23)cc1`, in assay [1], the inhibition stood at 90%. The IC50 in assay [2] is 518 nM. As to `Cc1nc2c(N3CCOCC3)nccn2c1NCCc1ccc2ccccc2c1`, the inhibition in assay [1] was determined as 78%.

For the molecule `Cc1nc2c(N3CCOCC3)nccn2c1NCc1ccc(-c2ccccc2)cc1`, the inhibition in assay [1] is 55%. Regarding `c1ccc(-c2ccc(Cn3cnc4c(N5CCOCC5)ncnc43)cc2)cc1`, the inhibition in assay [1] is 94%. Besides, the IC50 in assay [2] was determined as 103 nM. With `Cc1nc2c(N3CCOCC3)nccn2c1NCc1ccc(-c2ccc3ccccc3c2)cc1`, in assay [1], the inhibition came to 54%.

Turning to `Cc1nc2c(N3CCOCC3)nccn2c1NCc1ccccc1-c1cccnc1`, in assay [1], the inhibition came out at 76%. Take `CCc1nc2c(N3CCOCC3)ncnc2n1Cc1ccc(-c2ccccc2)cc1`: the inhibition in assay [1] stood at 97%. For the same molecule, the IC50 in assay [2] turned out to be 168 nM. With `Cc1nc2c(N3CCOCC3)nccn2c1NCc1ccc(-c2ccccc2Cl)cc1`, the inhibition in assay [1] came to 77%. Still for that read-out and setting: with `COc1ccc(CCNc2c(C)nc3c(N4CCOCC4)nccn23)cc1OC` the figure was 83%. On to `Brc1ccc(Cn2cnc3c(N4CCOCC4)ncnc32)cc1`, for which the inhibition in assay [1] is 90%. For the same molecule, the IC50 in assay [2] was 530 nM. In the case of `Cc1noc(C)c1-c1ccc(Cn2c(C)nc3c(N4CCOCC4)ncnc32)cc1`, the inhibition in assay [1] stood at 96%. Besides, in assay [2], the IC50 turned out to be 119 nM. `Cc1nc2c(N3CCOCC3)nccn2c1NC(=O)Cc1ccc2c(c1)OCO2`: the inhibition in assay [1] was 44%. As to `Clc1cccc(Cl)c1Cn1cnc2c(N3CCOCC3)ncnc21`, the inhibition in assay [1] turned out to be 70%. Same read-out and setting: for `COc1cccc(CCn2cnc3c(N4CCOCC4)ncnc32)c1` the value was 20%; for `Cc1nc2c(N3CCOCC3)nccn2c1NCc1ccccc1-c1cncnc1`, 61%. Regarding `Cc1nc2c(N3CCOCC3)nccn2c1NCc1ccccc1-c1ccncc1`, in assay [1], the inhibition amounted to 70%.

Turning to `Cc1nc2c(N3CCOCC3)nccn2c1NCc1ccc(-c2ccc(C(C)(C)C)cc2)cc1`, the inhibition in assay [1] worked out at 38%.

Turning to `COc1ccc(-c2ccccc2CNc2c(C)nc3c(N4CCOCC4)nccn23)cc1`, the inhibition in assay [1] amounted to 60%.

For the molecule `Cc1nc2c(N3CCOCC3)nccn2c1NC(=O)Cc1ccccc1`, the inhibition in assay [1] was found to be 51%. Consider `COc1ccc(CCNc2c(C)nc3c(N4CCOCC4)nccn23)c(-c2ccccc2)c1`, for which the inhibition in assay [1] is 93%. In assay [2], the half-maximal inhibitory concentration (IC50) came to 336 nM. Regarding `Cc1nc2c(N3CCOCC3)nccn2c1NCc1ccccc1-c1cnn(C)c1`, the inhibition in assay [1] was determined as 64%. As for `Cc1nc2c(N3CCOCC3)nccn2c1NC(=O)Cc1c(Cl)cccc1Cl`, in assay [1], the inhibition was 47%.

On to `COc1cc(Cn2cnc3c(N4CCOCC4)ncnc32)cc(OC)c1`, for which the inhibition in assay [1] is 85%. Take `Cc1nc2c(N3CCOCC3)nccn2c1NCCc1c(Cl)cccc1Cl`: the inhibition in assay [1] was found to be 98%. The concentration for half-maximal inhibition (IC50) in assay [2] amounted to 447 nM. Regarding `Cc1nc2c(N3CCOCC3)nccn2c1NCc1ccccc1-c1ccc(C(C)(C)C)cc1`, the inhibition in assay [1] was 39%. With `c1ccc(Cn2cnc3c(N4CCOCC4)ncnc32)cc1`, in assay [1], the inhibition turned out to be 66%. For `Cc1nc2c(N3CCOCC3)nccn2c1NC(=O)Cc1ccc2ccccc2c1`, the inhibition in assay [1] turned out to be 24%.

For `Cc1nc2c(N3CCOCC3)ncnc2n1Cc1ccc(-c2ccccc2)cc1`, the inhibition in assay [1] is 99%. Besides, the concentration for half-maximal inhibition (IC50) in assay [2] is 113 to 118 nM. For `c1ccc2cc(Cn3cnc4c(N5CCOCC5)ncnc43)ccc2c1`, in assay [1], the inhibition worked out at 100%. The IC50 in assay [2] was 107 nM. Regarding `Cc1nc2c(N3CCOCC3)ncnc2n1Cc1ccccc1Br`, the inhibition in assay [1] came out at 87%. Take `c1ccc(CCn2cnc3c(N4CCOCC4)ncnc32)cc1`: the inhibition in assay [1] turned out to be 13%. Consider `Cc1ccc(-c2ccc(CNc3c(C)nc4c(N5CCOCC5)nccn34)cc2)cc1`, for which the inhibition in assay [1] came to 74%.

As for `COc1ccc(-c2ccc(CNc3c(C)nc4c(N5CCOCC5)nccn34)cc2)cc1`, the inhibition in assay [1] amounted to 87%. In the case of `Cc1nc2c(N3CCOCC3)nccn2c1NCc1ccc(-c2cncnc2)cc1`, the inhibition in assay [1] was 79%.

For `Cc1nc2c(N3CCOCC3)ncnc2n1Cc1ccc(-c2cccc(Cl)c2)cc1`, the inhibition in assay [1] amounted to 93%. Moreover, the 50% inhibitory concentration (IC50) in assay [2] was found to be 258 nM. In the case of `Cc1nc2c(N3CCOCC3)nccn2c1NCc1ccccc1-c1ccccc1Cl`, the inhibition in assay [1] came out at 87%. With `Cc1nc2c(N3CCOCC3)ncnc2n1Cc1ccc(-c2cccnc2)cc1`, the inhibition in assay [1] turned out to be 97%. Also, the IC50 in assay [2] is 61 nM. For `Cc1noc(C)c1-c1ccccc1CNc1c(C)nc2c(N3CCOCC3)nccn12`, the inhibition in assay [1] is 68%. With `Cc1nc2c(N3CCOCC3)nccn2c1NCCc1ccccc1`, in assay [1], the inhibition stood at 74%. Turning to `Cc1nc2c(N3CCOCC3)nccn2c1NCc1ccc(-c2cnn(C)c2)cc1`, the inhibition in assay [1] came to 88%. Consider `Cc1nc2c(N3CCOCC3)nccn2c1NCCc1ccc2c(c1)OCO2`, for which, in assay [1], the inhibition is 82%. With `Cc1nc2c(N3CCOCC3)nccn2c1NCc1ccccc1-c1ccc2ccccc2c1`, the inhibition in assay [1] was 63%. On to `COc1ccc(CCNc2c(C)nc3c(N4CCOCC4)nccn23)cc1Br`, for which the inhibition in assay [1] worked out at 81%. As for `Cc1nc2c(N3CCOCC3)ncnc2n1Cc1ccc(-c2ccc(Cl)cc2)cc1`, the inhibition in assay [1] came out at 91%. The 50% inhibitory concentration (IC50) in assay [2] amounted to 168 nM. Regarding `COc1ccc(-c2ccccc2CNc2c(C)nc3c(N4CCOCC4)nccn23)cc1OC`, in assay [1], the inhibition came out at 51%. The same measure, in the same setting: with `COc1ccc(CC(=O)Nc2c(C)nc3c(N4CCOCC4)nccn23)cc1OC` the figure was 50%. Take `CCOC(=O)c1ccc(Cn2c(C)nc3c(N4CCOCC4)ncnc32)cc1`: in assay [1], the inhibition was 90%. On to `Cc1nc2c(N3CCOCC3)ncnc2n1Cc1ccc(-c2cnc3[nH]ncc3c2)cc1`, for which, in assay [1], the inhibition amounted to 98%. Further, in assay [2], the IC50 turned out to be 60 nM.

In the case of `Cc1nc2c(N3CCOCC3)nccn2c1NCc1ccc(-c2ccncc2)cc1`, the inhibition in assay [1] was found to be 91%. Moreover, the IC50 in assay [2] was 391 nM. For `Cc1nc2c(N3CCOCC3)nccn2c1NCc1ccccc1Br`, in assay [1], the inhibition is 73%. Take `Cc1nc2c(N3CCOCC3)ncnc2n1Cc1ccc(Br)cc1`: the inhibition in assay [1] turned out to be 93%. The IC50 in assay [2] came out at 327 nM. As for `Cc1nc2c(N3CCOCC3)ncnc2n1Cc1ccc(C(=O)Nc2ccccc2)cc1`, in assay [1], the inhibition is 96%. For the same molecule, the IC50 in assay [2] was 130 nM.

Consider `COc1ccc(-c2ccc(Cn3c(C)nc4c(N5CCOCC5)ncnc43)cc2)cc1`, for which the inhibition in assay [1] turned out to be 94%. For the same molecule, the IC50 in assay [2] was 62 nM.
